# Several values for one entry are separate records, joined by “and”; a condition that tells them apart may be missing. Equal values may be shown once.
# How the values were obtained:
# [1] = system: CA46 human B-cell lymphoma line; assay: Annexin V-FITC/PI apoptosis detection by flow cytometry, CA46 cells; type: cell-based
# In short: (§1)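 Cells were seeded at 100,000 per well in fresh medium holding 0, 5, 10 or 20 µM test compound, alongside a vehicle control. They were exposed 24 or 48 h at 37 °C, 5% CO2. Apoptosis was read by Annexin V-FITC/PI staining and flow cytometry, in triplicate. Lines were kept as suspensions in DMEM with P/S, plus 10% FBS (17-71, GL-1) or 20% FBS (CA46). Time and concentration effects were tested by 2-way ANOVA with Tukey or Dunnett post hoc.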
# [2] = Pharmacokinetics after single oral administration in healthy dogs; type: in vivo; settings: dog; for AUC o-inf. / Cmax / F (absolute oral bioavailability) / Oral clearance / Tmax / t1/2 K10 (terminal elimination half-life): 1 mg/kg oral
# In short: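 Same six dogs in crossover, two-week washout. Test compound in 2-hydroxypropyl-β-cyclodextrin/sterile water was given once at 1.0 mg/kg as a 5-min oral slurry. Plasma was sampled at 0, 15, 30, 45, 60, 120, 240, 480, 720 min and 24 h and quantified by LC-ES/MS/MS. A one-compartment absorption model gave K01 and K10, Cmax and Tmax; Clo = dose/AUC0-inf; F = AUC oral/AUC IV × dose ratio.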
# [3] = system: GL-1 canine B-cell lymphoma line; assay: Annexin V-FITC/PI apoptosis detection by flow cytometry, GL-1 cells; type: cell-based
# In short: as §1
# [4] = Plasma concentration during 48-hour IV constant rate infusion in healthy dogs; type: in vivo; settings: dog, IV CRI
# caspase-3 [5] = biological target: T1, caspase-3 (Canis lupus familiaris, UniProt Q8MKI5); assay: Caspase-3 colorimetric assay in cell lysate, GL-1 cells; type: cell-based, canine; settings: 10 or 20 µM, incubation ≤ 4 hours
# T1 sequence (Q8MKI5 29-277): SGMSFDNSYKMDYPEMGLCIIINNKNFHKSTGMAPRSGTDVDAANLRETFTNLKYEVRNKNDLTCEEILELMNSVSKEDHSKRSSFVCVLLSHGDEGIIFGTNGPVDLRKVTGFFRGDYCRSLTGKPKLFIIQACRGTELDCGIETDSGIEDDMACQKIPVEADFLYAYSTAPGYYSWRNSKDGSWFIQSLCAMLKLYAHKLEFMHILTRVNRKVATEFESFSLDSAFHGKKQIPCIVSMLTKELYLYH
# In short: (§2)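 Lymphoma cells were exposed to 10 or 20 µM test compound for 0, 1, 2, 4, 24 and 48 h at 37 °C, 5% CO2; hour 0 served as vehicle control. Lysates from 2 million cells per time point went into a colorimetric caspase-3 assay read at 405 nm, run in duplicate. Time points were compared to control by one-way ANOVA with Dunnett's test.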
# [6] = Toxicity assessment of 48-hour IV constant rate infusion in healthy dogs; type: in vivo; settings: dog
# In short: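 Four healthy dogs from the kinetic study received IV test compound as a 10-min loading dose, then a constant-rate maintenance infusion for 48 h. […] Haematologic, non-haematologic and gastrointestinal effects were checked weekly for 4 weeks.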
# [7] = Pharmacokinetics after single IV bolus in healthy dogs; type: in vivo; settings: dog
# In short: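 Six healthy hound dogs, crossover design with two-week washout. Test compound was freshly made at 15 mg/ml in 2-hydroxypropyl-β-cyclodextrin/sterile water and given at 1.0 mg/kg as a 10-min IV bolus. Jugular plasma was taken at 0-720 min and 24 h and assayed by LC-ES/MS/MS (deuterated internal standard). AUC and AUMC were taken by linear trapezoid extrapolated to infinity; A and B came from a two-compartment fit by residuals; Cls = dose/AUC.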
# caspase-3 [8] = biological target: T1, caspase-3; assay: Caspase-3 colorimetric assay in cell lysate, 17-71 cells; type: cell-based, canine; settings: 10 or 20 µM, incubation ≤ 4 hours
# In short: as §2
# [9] = system: 17-71 canine B-cell lymphoma line; assay: Annexin V-FITC/PI apoptosis detection by flow cytometry, 17-71 cells; type: cell-based
# In short: as §1
# caspase-3 [10] = biological target: T2, caspase-3 (Homo sapiens, UniProt P42574); assay: Caspase-3 colorimetric assay in cell lysate, CA46 cells; type: cell-based; settings: 10 or 20 µM, incubation ≤ 4 hours
# T2 sequence (P42574 29-277): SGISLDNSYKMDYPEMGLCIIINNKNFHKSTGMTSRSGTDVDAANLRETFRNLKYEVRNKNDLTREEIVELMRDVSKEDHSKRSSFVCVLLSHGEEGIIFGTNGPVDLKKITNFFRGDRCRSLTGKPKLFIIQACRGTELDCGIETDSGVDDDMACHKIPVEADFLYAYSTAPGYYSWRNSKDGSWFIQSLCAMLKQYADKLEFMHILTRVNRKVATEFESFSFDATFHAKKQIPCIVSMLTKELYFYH
# In short: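 CA46 human B-cell lymphoma cells, grown in suspension in DMEM with 20% FBS and P/S at 37 °C, 5% CO2, were exposed to test compound at 10 or 20 µM for 0, 1, 2, 4, 24 and 48 h. Lysate from 2 million cells per time point was assayed with a colorimetric caspase-3 kit read at 405 nm, in duplicate. Activity was compared with vehicle-treated cells (hour 0) by one-way ANOVA and Dunnett's test.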
# [11] = 1 mg/kg IV, individual dogs A-F, 1 mg/kg
compound,measurement,setting,value
C=CCc1cccc(/C=N/NC(=O)CN2CCN(Cc3ccccc3)CC2)c1O [PAC-1],fraction of apoptotic cells,[1]; 24 hour exposure,20–35%
same,apoptosis,"[1]; 48 hour, 10 µM",≥ 50%
same,cells undergone apoptosis,"[1]; 48 hours, PAC-1 ≥10 µM",greater than 50%
same,time of average peak plasma concentration following ingestion,[2]; 1.0 mg/kg oral,45 min
same,AUC o-inf.,"[2]; Mean ± SD, n=6",310.5 ± 158.5 ng/mL/h
same,Cmax,"[2]; Mean ± SD, n=6",77.0 ± 37.5 ng/mL
same,F (absolute oral bioavailability),"[2]; Mean ± SD, n=6",17.8 ± 9.5%
same,Oral clearance,"[2]; Mean ± SD, n=6",136 ± 79.6 L/h
same,Tmax,"[2]; Mean ± SD, n=6",0.84 ± 0.28 h
same,t1/2 K10 (terminal elimination half-life),"[2]; Mean ± SD, n=6",2.08 ± 0.26 h
same,AUC o-inf.,"[2]; individual dogs A-F, 1 mg/kg",271 ng/mL/h and 408 ng/mL/h and 117 ng/mL/h and 508 ng/mL/h and 145 ng/mL/h and 414 ng/mL/h
same,Cmax,"[2]; individual dogs A-F, 1 mg/kg",63.9 ng/mL and 127 ng/mL and 31 ng/mL and 108 ng/mL and 43 ng/mL and 89 ng/mL
same,F (absolute oral bioavailability),"[2]; individual dogs A-F, 1 mg/kg",16% and 17% and 8% (2×) and 31% and 27%
same,Oral clearance,"[2]; individual dogs A-F, 1 mg/kg",137 L/h and 77 L/h and 236 L/h and 61 L/h and 230 L/h and 75 L/h
same,Tmax,"[2]; individual dogs A-F, 1 mg/kg",1.09 h and 0.51 h and 0.90 h and 1.07 h and 0.45 h and 0.99 h
same,t1/2 K10 (terminal elimination half-life),"[2]; individual dogs A-F, 1 mg/kg",2.02 h and 1.83 h and 1.86 h and 2.40 h and 1.97 h and 2.42 h
same,apoptosis,"[3]; 48 hour, 10 µM",~ 25%
same,cells remaining viable,"[3]; 48 hours, 20 µM",~ 60%
same,plasma concentration after 6 hours of infusion,"[4]; average LD 5.8 mg/kg and MD 2.3 mg/kg/hour, n=4",10.7 ± 2.0 µM
same,plateau plasma concentration,[4]; following completion of the first 24 hours,~ 18 µM
same,caspase-3 activity in cell lysate vs vehicle-treated control cells,caspase-3 [5],failed to significantly increase
same,gastrointestinal toxicity,"[6]; 48-hour CRI, 4 week monitoring, n=4",no clinically overt gastrointestinal toxicity
same,ALT,"[6]; 48-hour CRI, Day 0",46.7 ± 34.1 U/L
same,Calcium,"[6]; 48-hour CRI, Day 0",10.3 ± 0.1 mg/dL
same,Creatinine,"[6]; 48-hour CRI, Day 0",0.9 ± 0.2 mg/dL
same,Hematocrit,"[6]; 48-hour CRI, Day 0",53.0 ± 3.8%
same,Lymphocyte,"[6]; 48-hour CRI, Day 0",1.9 ± 0.3 ×10^3
same,Neutrophil,"[6]; 48-hour CRI, Day 0",5.4 ± 1.0 ×10^3
same,Phosphorous,"[6]; 48-hour CRI, Day 0",3.7 ± 0.4 mg/dL
same,Platelet,"[6]; 48-hour CRI, Day 0",1.9 ± 0.4 ×10^5
same,WBC,"[6]; 48-hour CRI, Day 0",8.2 ± 1.5 ×10^3
same,ALT,"[6]; 48-hour CRI, Day 7",57.0 ± 34.6 U/L
same,Calcium,"[6]; 48-hour CRI, Day 7",10.5 ± 0.3 mg/dL
same,Creatinine,"[6]; 48-hour CRI, Day 7",1.0 ± 0.3 mg/dL
same,Hematocrit,"[6]; 48-hour CRI, Day 7",55.4 ± 1.3%
same,Lymphocyte,"[6]; 48-hour CRI, Day 7",1.3 ± 0.2 ×10^3
same,Neutrophil,"[6]; 48-hour CRI, Day 7",5.0 ± 0.5 ×10^3
same,Phosphorous,"[6]; 48-hour CRI, Day 7",2.9 ± 0.9 mg/dL
same,Platelet,"[6]; 48-hour CRI, Day 7",1.8 ± 0.3 ×10^5
same,WBC,"[6]; 48-hour CRI, Day 7",7.0 ± 0.4 ×10^3
same,ALT,"[6]; 48-hour CRI, Day 14",56.3 ± 46.7 U/L
same,Calcium,"[6]; 48-hour CRI, Day 14",10.2 ± 0.4 mg/dL
same,Creatinine,"[6]; 48-hour CRI, Day 14",0.9 ± 0.1 mg/dL
same,Hematocrit,"[6]; 48-hour CRI, Day 14",49.3 ± 6.0%
same,Lymphocyte,"[6]; 48-hour CRI, Day 14",1.9 ± 0.7 ×10^3
same,Neutrophil,"[6]; 48-hour CRI, Day 14",4.3 ± 0.9 ×10^3
same,Phosphorous,"[6]; 48-hour CRI, Day 14",3.6 ± 0.3 mg/dL
same,Platelet,"[6]; 48-hour CRI, Day 14",2.0 ± 0.4 ×10^5
same,WBC,"[6]; 48-hour CRI, Day 14",7.0 ± 0.4 ×10^3
same,ALT,"[6]; 48-hour CRI, Day 21",49.7 ± 29.0 U/L
same,Calcium,"[6]; 48-hour CRI, Day 21",10.4 ± 0.4 mg/dL
same,Creatinine,"[6]; 48-hour CRI, Day 21",1.0 ± 0.2 mg/dL
same,Hematocrit,"[6]; 48-hour CRI, Day 21",50.6 ± 3.4%
same,Lymphocyte,"[6]; 48-hour CRI, Day 21",1.5 ± 0.2 ×10^3
same,Neutrophil,"[6]; 48-hour CRI, Day 21",5.9 ± 0.3 ×10^3
same,Phosphorous,"[6]; 48-hour CRI, Day 21",3.4 ± 0.4 mg/dL
same,Platelet,"[6]; 48-hour CRI, Day 21",2.2 ± 0.8 ×10^5
same,WBC,"[6]; 48-hour CRI, Day 21",8.4 ± 0.6 ×10^3
same,tolerability of CRI giving ≥ 10 µM for ≥ 24 hours,"[6]; IV CRI, n=4",well-tolerated by all dogs
same,"A (Y intercept, distribution phase)","[7]; 1 mg/kg IV, Mean ± SD, n=6",1483.8 ± 723.0 ng/mL
same,AUC0-inf,"[7]; 1 mg/kg IV, Mean ± SD, n=6",1740 ± 309.6 ngxhr/ml
same,AUMC0-inf,"[7]; 1 mg/kg IV, Mean ± SD, n=6",4805 ± 1211 ngxhrxhr/ml
same,"B (Y intercept, elimination phase)","[7]; 1 mg/kg IV, Mean ± SD, n=6",249.0 ± 172.9 ng/mL
same,Cls (total body clearance),"[7]; 1 mg/kg IV, Mean ± SD, n=6",9.578 ± 1.26 mL/min/kg
same,Vdc (volume of distribution in central compartment),"[7]; 1 mg/kg IV, Mean ± SD, n=6",0.678 ± 0.254 L/kg
same,Vdss (volume of distribution at steady state),"[7]; 1 mg/kg IV, Mean ± SD, n=6",1.643 ± 0.497 L/kg
same,Vdβ (volume of distribution in terminal elimination phase),"[7]; 1 mg/kg IV, Mean ± SD, n=6",2.698 ± 0.865 L/kg
same,t1/2 β (terminal elimination half-life),"[7]; 1 mg/kg IV, Mean ± SD, n=6",3.12 ± 0.67 h
same,"A (Y intercept, distribution phase)",[7]; [11],1065 ng/mL and 2598 ng/mL and 908 ng/mL and 2199 ng/mL and 1119 ng/mL and 1014 ng/mL
same,AUC0-inf,[7]; [11],1730 ngxhr/ml and 2339 ngxhr/ml and 1468 ngxhr/ml and 1645 ngxhr/ml and 1709 ngxhr/ml and 1549 ngxhr/ml
same,AUMC0-inf,[7]; [11],4751 ngxhrxhr/ml and 6167 ngxhrxhr/ml and 3693 ngxhrxhr/ml and 3802 ngxhrxhr/ml and 4247 ngxhrxhr/ml and 6174 ngxhrxhr/ml
same,"B (Y intercept, elimination phase)",[7]; [11],288 ng/ml and 584 ng/ml and 138 ng/ml and 176 ng/ml and 154 ng/ml (2×)
same,Cls (total body clearance),[7]; [11],9.63 mL/min/kg and 7.13 mL/min/kg and 10 mL/min/kg and 10.1 mL/min/kg and 9.75 mL/min/kg and 10.8 mL/min/kg
same,Vdc (volume of distribution in central compartment),[7]; [11],0.739 L/kg and 0.314 L/kg and 0.957 L/kg and 0.421 L/kg and 0.786 L/kg and 0.856 L/kg
same,Vdss (volume of distribution at steady state),[7]; [11],1.587 L/kg and 1.127 L/kg and 1.715 L/kg and 1.405 L/kg and 1.454 L/kg and 2.574 L/kg
same,Vdβ (volume of distribution in terminal elimination phase),[7]; [11],2.260 L/kg and 1.380 L/kg and 3.145 L/kg and 2.699 L/kg and 2.736 L/kg and 3.968 L/kg
same,t1/2 β (terminal half-life),[7]; [11],2.71 h and 2.24 h and 3.20 h and 3.08 h and 3.24 h and 4.26 h
same,average peak plasma concentration,"[7]; 1.0 mg/kg bolus IV, immediately following completion of infusion",2.8 ± 0.6 µM
same,caspase-3 activity in cell lysate vs vehicle-treated control cells,caspase-3 [8],failed to significantly increase
same,cells staining only for Annexin-V-FITC (early apoptosis),"[9]; 48 hour, 20 µM",approximately 70%
same,apoptotic cells,"[9]; 48 hours, PAC-1 ≥ 10 µM",≥ 60%
same,caspase-3 activity in cell lysate vs vehicle-treated control cells,caspase-3 [10],failed to significantly increase
